Data reported in ChEMBL document CHEMBL1275449, “Potent in vitro antifungal activities of naturally occurring acetylenic acids” (Antimicrob Agents Chemother, 2008).
Activity calls are given as the source filed them.

Assays:
Assay type in all cases: functional, organism-based
Nakaseomyces glabratus [1] = assay: Antifungal activity against Candida glabrata ATCC 90030 at 168.9 uM after 48 hrs by CLSI method
Outline: (§1)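 Candida inocula came from 24–72-h SD agar colonies suspended in saline. They were diluted by OD630 standard curve into RPMI 1640 (0.2% dextrose, 0.03% glutamine, 0.165 M MOPS, pH 7.0) to 1.5 × 10³ CFU/ml. Compounds were run as 11 twofold dilutions in 20% DMSO-saline, in duplicate, at 35°C for 48 h, with OD530 read before and after. Percent growth at the top concentration, IC50, MIC, and MFC (SD agar plating) were derived.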

Candida albicans [2] = assay: Antifungal activity against Candida albicans ATCC 14053 at 168.9 uM after 48 hrs by CLSI method
Candida parapsilosis [3] = assay: Antifungal activity against Candida parapsilosis ATCC 22019 at 168.9 uM after 48 hrs by CLSI method
Outline: (§2)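 Yeast suspensions made from 3-5 colonies off 24-72 h SD agar plates in saline. They were diluted by OD630 standard curve in RPMI 1640 (0.2% dextrose, 0.03% glutamine, 0.165 M MOPS, pH 7.0) to 1.5 × 10³ CFU/ml. Twofold dilutions (11 concentrations, 20% DMSO-saline) run in duplicate. OD530 read before and after 35°C, 48 h. Line values are top test concentrations; no-growth endpoints give MIC/MFC.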

[4] = tested on: Trichophyton mentagrophytes; assay: Antifungal activity against Trichophyton mentagrophytes ATCC 9533 at 168.9 uM after 5 days by CLSI method
Candida albicans [5] = assay: Antifungal activity against Fluconazole resistant Candida albicans isolate 17 at 9.4 uM after 48 hrs by CLSI method
Outline: (§3)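 Candida in CLSI broth microdilution. Saline colony suspension set to 1.5 × 10³ CFU/ml (final) in MOPS-buffered RPMI 1640, pH 7.0. Test agent given as twofold serial dilutions in 20% DMSO-saline, duplicate wells. 35°C for 48 h. Growth read as OD530 before and after incubation. Percent inhibition scored at the highest test concentration.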

Candida albicans [6] = assay: Antifungal activity against Fluconazole resistant Candida albicans isolate 1 at 9.4 uM after 48 hrs by CLSI method; outline: as §3
Candida tropicalis [7] = assay: Antifungal activity against Candida tropicalis ATCC 750 at 9.4 uM after 48 hrs by CLSI method; outline: as §3
Aspergillus fumigatus [8] = assay: Antifungal activity against Aspergillus fumigatus ATCC 204305 at 9.4 uM after 48 hrs by CLSI method
Outline: (§4)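 Aspergillus growth on 1–6-week potato dextrose slants scraped and Miracloth-filtered. Inoculum sized by OD630 curve to 2.7 × 10⁴ CFU/ml (final) in 5% Alamar blue-RPMI 1640 (MOPS, pH 7.0). Duplicate twofold dilutions from 20% DMSO-saline. 35°C for 48 h. Fluorescence 544/590 nm read before and after. Percent inhibition taken at the highest test concentration.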

[9] = tested on: Trichophyton mentagrophytes; assay: Antifungal activity against Trichophyton mentagrophytes ATCC 9533 at 9.4 uM after 5 days by CLSI method
Outline: (§5)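 Trichophyton growth scraped from 1–6-week potato dextrose slants and filtered through Miracloth. Inoculum 2.7 × 10⁴ CFU/ml (final) in 5% Alamar blue-RPMI 1640 buffered with MOPS, pH 7.0. Duplicate twofold dilutions from 20% DMSO-saline. Incubated 35°C for 5 days. Fluorescence read at 544 nm excitation, 590 nm emission. Inhibition assessed at the highest test concentration.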

Trichophyton rubrum = assay: Antifungal activity against Trichophyton rubrum ATCC MYA-4438 at 9.4 uM after 5 days by CLSI method; outline: as §5
Aspergillus flavus [10] = assay: Antifungal activity against Aspergillus flavus ATCC 204304 at 9.4 uM after 48 hrs by CLSI method; outline: as §4
Nakaseomyces glabratus [11] = assay: Antifungal activity against Candida glabrata ATCC 90030 at 198.1 uM after 48 hrs by CLSI method; outline: as §1
Aspergillus niger = assay: Antifungal activity against Aspergillus niger ATCC 16404 at 198.1 uM after 48 hrs by CLSI method
Candida albicans [12] = assay: Antifungal activity against Candida albicans ATCC 14053 at 198.1 uM after 48 hrs by CLSI method
Candida parapsilosis [13] = assay: Antifungal activity against Candida parapsilosis ATCC 22019 at 187.7 uM after 48 hrs by CLSI method; outline: as §2
Candida tropicalis [14] = assay: Antifungal activity against Candida tropicalis ATCC 750 at 187.7 uM after 48 hrs by CLSI method; outline: as §2
Candida albicans [15] = assay: Antifungal activity against Candida albicans ATCC 14053 at 187.7 uM after 48 hrs by CLSI method
Aspergillus fumigatus [16] = assay: Antifungal activity against Aspergillus fumigatus ATCC 204305 at 187.7 uM after 48 hrs by CLSI method
Candida tropicalis [17] = assay: Antifungal activity against Candida tropicalis ATCC 750 at 169.8 uM after 48 hrs by CLSI method; outline: as §2
Aspergillus flavus [18] = assay: Antifungal activity against Aspergillus flavus ATCC 204304 at 169.8 uM after 48 hrs by CLSI method

Measured: Activity

CCCCCC#CCC#CCC#CCC#CCCCC(=O)O
inactive: Nakaseomyces glabratus [1] | Candida albicans [2] | Candida parapsilosis [3] | [4]

CC(=O)N1CCN(c2ccc(OCC3COC(Cn4ccnc4)(c4ccc(Cl)cc4Cl)O3)cc2)CC1 (stereo not given) [KETOCONAZOLE]
inactive: Candida albicans [5] | Candida albicans [6] | Candida tropicalis [7] | Aspergillus fumigatus [8] | [9] | Trichophyton rubrum | Aspergillus flavus [10]

CCCCCCCCCC#CCCCCC(=O)O
inactive: Nakaseomyces glabratus [11] | Aspergillus niger | Candida albicans [12]

CCCCCCCCCCC#CCCCCC(=O)O
inactive: Candida parapsilosis [13] | Candida tropicalis [14] | Candida albicans [15] | Aspergillus fumigatus [16]

CCCCCCCCCCCCC#CCCCCC(=O)O [6-NONADECYNOIC ACID]
inactive: Candida tropicalis [17] | Aspergillus flavus [18]
